Compound activity from PubChem.
TRPC4 inh = inhibitors of mouse TRPC4 channel; AID 2247; actives 0.39% (n = 300,000); HEK293 TRPC4beta/mu-opioid, DAMGO-evoked Fluo4 calcium flux; hits give low values; B-score at 10 µM;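 active means B-score over 3 SD under the library average, no early fluorescence shift, positive overall ratio signal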
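Signal: kinetic Fluo4 fluorescence imaging of calcium influx. Material: stable TRPC4beta/mu-opioid receptor HEK293 cells. Probe or stimulus: DAMGO in two steps, submaximal then maximal.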
TRPC6 activator = activates the mouse TRPC6 cation channel. HEK293-TRPC6 membrane potential dye fluorescence; hits give high values. Q61143. B-score at 10 µM. actives 0.13% (n = 310,000);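 active means B-score of the integrated fluorescence ratio above library mean plus 3 SD, and starting fluorescence ratio within library mean plus 5 SD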;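 further: higher score means more depolarization so channel activation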
Target sequence (Q61143 whole entry, looked up): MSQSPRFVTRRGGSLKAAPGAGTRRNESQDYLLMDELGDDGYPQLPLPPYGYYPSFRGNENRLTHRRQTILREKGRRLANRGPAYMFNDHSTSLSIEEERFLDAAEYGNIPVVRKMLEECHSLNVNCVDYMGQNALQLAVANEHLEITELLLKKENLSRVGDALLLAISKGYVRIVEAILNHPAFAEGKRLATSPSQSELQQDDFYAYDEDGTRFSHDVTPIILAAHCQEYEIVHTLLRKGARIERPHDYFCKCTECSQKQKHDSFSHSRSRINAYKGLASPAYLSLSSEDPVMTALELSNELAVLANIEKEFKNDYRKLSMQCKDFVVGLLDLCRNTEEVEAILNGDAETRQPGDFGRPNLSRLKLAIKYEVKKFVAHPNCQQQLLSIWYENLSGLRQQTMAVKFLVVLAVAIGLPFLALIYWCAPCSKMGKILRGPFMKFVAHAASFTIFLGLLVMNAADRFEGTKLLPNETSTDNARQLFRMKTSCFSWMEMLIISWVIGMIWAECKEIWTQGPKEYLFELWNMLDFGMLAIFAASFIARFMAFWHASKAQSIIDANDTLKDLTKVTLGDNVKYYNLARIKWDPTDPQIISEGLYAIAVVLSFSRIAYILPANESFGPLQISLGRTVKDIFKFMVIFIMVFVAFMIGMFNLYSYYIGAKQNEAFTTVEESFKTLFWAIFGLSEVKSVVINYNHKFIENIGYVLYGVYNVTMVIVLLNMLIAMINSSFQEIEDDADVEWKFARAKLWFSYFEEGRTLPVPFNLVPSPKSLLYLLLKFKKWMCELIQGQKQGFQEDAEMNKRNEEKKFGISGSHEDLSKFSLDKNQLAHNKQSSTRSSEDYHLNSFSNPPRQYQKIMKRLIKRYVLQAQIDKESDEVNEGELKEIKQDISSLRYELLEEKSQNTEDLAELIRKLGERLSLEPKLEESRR
TRPC4 potent = allosterically enhances the mouse TRPC4 cation channel; actives 0.42% (n = 310,000); B-score at 10 µM; Q9QUQ5; AID 2227; HEK293 TRPC4beta/mu-opioid, DAMGO EC20, Fluo-4 Ca2+ flux; hits give high values;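 active means B-score of calcium response area above 5 SD of library B-scores, with initial fluorescence ratio within 5 SD of library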
CR mimetic SO = lowers age-related superoxide in aged yeast cells; S. cerevisiae aged cells, superoxide DHE fluorescence; hits give low values; superoxide response (% of plate mean), % at 10 µM; actives 0.18% (n = 330,000); AID 2690;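 active means superoxide response under a set limit, about three screen SD below normal, cut at about 65% in these data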;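 further: yeast aged for seven days with compound at 30 °C before DHE staining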
TRPC4 agonist = opens the mouse TRPC4 cation channel | actives 0.49% (n = 310,000) | B-score at 10 µM | Q9QUQ5 | HEK293 TRPC4beta/mu-opioid, Fluo4 calcium fluorescence; hits give high values;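 active means B-score above 5 SD of library B-scores, and initial fluorescence ratio not above library mean plus 5 SD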;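 further: positive B-score marks a calcium rise read as TRPC4 activation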
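System – HEK293 cells stably co-expressing mouse TRPC4beta and mu-opioid receptor · Signal – Fluo4 calcium-sensitive dye fluorescence, kinetic, 1 Hz baseline · Benchmarks – buffer (low) and maximal DAMGO (high) · Read-out – B score of integrated fluorescence ratio per well · Incubation – dye loading 45 min room temperature, 110 s kinetic read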
TRPC6 inh = mouse TRPC6 channel inhibition. AID 2553. HEK293-TRPC6, membrane potential dye, ACh-evoked depolarization; hits give low values. B-score at 10 µM. actives 1.1% (n = 310,000). Q61143;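 active means B-score under library mean minus 3 SD, initial fluorescence not abnormally high, positive integrated signal ratio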;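 further: B-score derived from integrated fluorescence ratio over the kinetic read; more negative B-score means stronger inhibition of depolarization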
Each line names hits and unclear results; the compound was inactive in the other large screens. Compounds with a hit are over-represented: about 2.3% of the library has one in this group of screens.

Cc1ccc(-n2c(SCc3cc(=O)n4ccsc4n3)nnc2-c2cccnc2)c(C)c1	TRPC4 inh -7
CC(C)CC(=O)NC(=S)NCCc1ccccc1	none
O=C(COc1ccccc1C(=O)NCc1ccccc1)Nc1ccccc1	none (no result: TRPC4 inh, TRPC6 activator, TRPC4 potent, TRPC4 agonist, TRPC6 inh)
CSCCC(NS(=O)(=O)c1ccc2c(c1)c(=O)n(C)c(=O)n2C)C(=O)NC1CCN(Cc2ccccc2)CC1 (centres undefined)	TRPC4 agonist 90
O=C(C1CCN(CC2CC=CCC2)CC1)N(CCc1ccccc1)Cc1ccccc1 (centres undefined)	TRPC4 inh -5
COc1ccccc1N1CCN(C(=O)c2ccc3c(c2)NC(=O)C(CSCc2ccccc2C)N3)CC1 (centres undefined)	TRPC6 inh -8.77
CCn1c(SCC(=O)c2cc(C)n(CC3CCCO3)c2C)nc2ccccc21 (centres undefined)	TRPC4 inh -7, TRPC4 agonist 200
CC(=O)OCC1O[C@@H](O[C@@H]2C[C@H]3C(C)(C)[C@H](OC(C)=O)CC[C@]3(C)[C@H]3CC[C@]45C[C@]4(CC[C@H]5[C@@H](C)C[C@@H](O)[C@H](O)C(C)(C)O)[C@@]32C)[C@H](O)[C@@H](O)[C@@H]1O (some centres undefined)	TRPC4 agonist 110
S=C(NCc1ccc(Cl)cc1)N1CCN(c2ccccn2)CC1	none
CCCCn1c(SCC(=O)NCc2ccco2)nc2ccc(N3CCOCC3)cc2c1=O	none
CCN(CC)C(=O)CN(c1ccc(F)c(Cl)c1)S(C)(=O)=O	none
Cc1ccc2c(c1)C1CN(C)CCC1N2C(=S)NC(=O)c1ccc(Br)cc1 (centres undefined)	TRPC4 potent 17
O=C(Nc1ccc(-c2csc(Nc3ccc(Cl)cc3)n2)cc1)c1cccc(C(F)(F)F)c1	none
CC(=O)NC(CC(=O)OCC(=O)N1CCc2ccccc21)c1ccccc1 (centres undefined)	none
CCCC(=O)Nc1c(-c2ccccc2)c(=O)c(C)nn1-c1ccc(Cl)cc1	TRPC4 agonist 78
CC(C)N1C(=O)/C(=C/c2nc3ccccc3c(=O)n2-c2ccccc2)c2ccccc21	none
Cc1nc(Cl)c(Cl)n1CCOc1ccccc1	TRPC4 inh -8
O=c1oc2ccccc2c(Nc2ccccc2)c1CN1CCCCC1	TRPC4 inh -7
O=C(O)CCNc1nc(-c2ccccc2)c2cc(Br)ccc2n1	TRPC4 potent 16
O=[N+]([O-])c1ccc(C2CNC(c3ccccc3)O2)cc1 (centres undefined)	TRPC4 potent 14
CCN1C(=O)CSC1=Nc1ccc(Cl)c(Cl)c1	TRPC4 inh -6
Cc1nn2c(N3CCN(C)CC3)c3c(nc2c1-c1ccccc1)CCCC3	TRPC4 potent 28
CC1CC(C)CN(CCCNC(=O)C2CCCN(c3ncnc4c3nc3n4CCCCC3)C2)C1 (centres undefined)	TRPC4 potent 18
O=C(CCCN1C(=O)c2cccc3cccc(c23)C1=O)N1CCN(c2ncccn2)CC1	none
CCOC(=O)c1cc(-c2cccc([N+](=O)[O-])c2)n[nH]1	TRPC4 potent 23
COc1ccc(CCn2c(NN=C3CCCCC3)nc3c2c(=O)[nH]c(=O)n3C)cc1	none
COC(CNC(=O)c1ccc2c(c1)ncn2-c1cccc(F)c1)OC	none
CCOC(=O)C1=NNC(C(=O)c2ccc(Cl)cc2)C1c1ccccc1 (centres undefined)	none
CCc1ccc2[nH]c(=O)c(CN(Cc3nnnn3C3CCCC3)C3CCCCC3)cc2c1	TRPC4 potent 10
CC1CC(C)CN(CCCNS(=O)(=O)c2ccc3c(c2)oc(=O)n3C)C1 (centres undefined)	TRPC4 agonist 49
Cc1ccc(S(=O)(=O)c2cc3c(=O)n4cccc(C)c4nc3n(CC3CCCO3)c2=N)cc1C (centres undefined)	none
CCc1ccc(Nc2n[n+](-c3ccccc3)c(/C=C/c3ccccc3)s2)cc1	TRPC4 potent 15
COc1ccc(C)c(NC(=O)NCCc2cnc[nH]2)c1	TRPC4 agonist 129
Cc1ccc2[nH]c(C(=O)O)c(-c3ccccc3)c2c1	none
CCOc1ccc(/C(CCC(=O)O)=N/NC(=O)c2cccc(S(=O)(=O)Nc3ccccc3OC)c2)cc1	none (no result: TRPC4 inh, TRPC6 activator, TRPC4 potent, TRPC4 agonist, TRPC6 inh)
COc1ccc(Cc2c(C)nc(N)nc2Cl)cc1	none
CCCN(CCC)c1nc2ccccc2n2c(C)nnc12	none
NC1=NC2(CCN(Cc3ccccc3)CC2)n2c(nc3ccccc32)N1	TRPC4 agonist 87
CCN1CCN(c2ccc(S(=O)(=O)N3CCCCC3)cc2NC(=O)c2ccc(OC(F)F)cc2)CC1	none
CCOc1ccc(C(CC(=O)O)NS(=O)(=O)c2ccc(C)cc2)cc1OC (centres undefined)	none
NS(=O)(=O)c1ccc(CNC(=S)NCc2ccc(F)cc2)cc1	none
COc1ccc(CNc2nc3ccccc3n2Cc2ccccc2)cc1OC	none
O=C(CSc1nnc(CNC(=O)c2c(F)cccc2Cl)o1)NCc1ccccc1	none
CC(C)CCOc1ccc(C(=O)NCC(c2ccco2)N(C)C)cc1 (centres undefined)	TRPC4 inh -7
COc1cccc(C(=O)NNC(=O)CCC(=O)O)c1	none
CCCOC(=O)C[N+](C)(C)CCOC1CC2CCC1(C)C2(C)C (centres undefined)	none
COc1ccc(Cl)cc1NC(=O)CSc1nc2sccc2c(=O)[nH]1	none
C/C(CC(=O)N(C(C)C)C(C)C)=N\NC(=O)COc1ccc(Cl)cc1Cl	TRPC4 inh -6
COc1cccc(CN(C)Cc2nc3cc(C(F)(F)F)ccc3c(=O)[nH]2)c1	none
COc1ccc(C(=O)NNC(=S)NC(=O)/C=C/c2cccs2)cc1	none
O=C(Cc1ccc(F)cc1)NCc1cccnc1	none
Cc1cccc(NC(=S)NCCc2ccc(S(N)(=O)=O)cc2)c1C	none
COC(=O)[C@@]12CCCCN1[C@H](c1ccc(-c3cccc(Cl)c3)c(OC)c1)[C@H]1C(=O)N(C)C(=O)[C@H]12	TRPC4 potent 25
CCOc1ccc(-c2cc(NC(=O)c3c(F)cccc3F)c(C(=O)O)s2)cc1	TRPC4 inh -5
O=C(c1ccccc1-c1ccccc1)N1CCN(c2ccccn2)CC1	none
O=[N+]([O-])c1ccc2oc(C(O)c3cccc(Cl)c3)cc2c1 (centres undefined)	none
Cc1ccc2nc(N(CCCN(C)C)C(=O)c3ccc(S(=O)(=O)N4CCc5ccccc5C4)cc3)sc2c1	TRPC4 agonist 129
CCC(=O)N1CCc2cc(Br)cc(S(=O)(=O)NCCCN(C)Cc3ccccc3)c21	TRPC4 potent 40, TRPC4 agonist 82
CN(C)CC/C=C1\c2cc(Cl)ccc2Sc2cc(F)c(F)cc21	TRPC6 inh -5.54
N=c1n(Cc2ccc(Cl)cc2)c2ccccc2n1CC(O)COc1ccccc1 (centres undefined)	TRPC4 agonist 86
O=C(Nc1nc(-c2ccccc2)cs1)c1ccc2c(=O)n3c(nc2c1)CCCCC3	none
C=CCOc1ccc(C2C(C#N)=C(N)N(Nc3ccccc3)C3=C2C(=O)CC(C)(C)C3)cc1OC (centres undefined)	none
Cc1c(C(=O)NCC(c2ccco2)N(C)C)oc2c(Cl)cccc12 (centres undefined)	TRPC4 inh -8
CN1CCN(CC(=O)N2c3ccccc3C(=O)Nc3cccnc32)CC1	TRPC6 inh -5.97
CN(C)C(CNC(=O)c1ccccc1OCc1ccc(Cl)cc1)c1ccco1 (centres undefined)	TRPC4 inh -7
Cc1cc(-c2ccc(C)c(S(=O)(=O)NCC3CCN(Cc4cccc(F)c4)CC3)c2)on1	none
O=C1c2ccccc2C(=O)N1OS(=O)(=O)c1ccccc1	none
O=c1[nH]c2ccccc2c(O)c1O	none
CN(C)CCCN(C(=O)c1ccc(S(=O)(=O)N2CCc3ccccc3C2)cc1)c1nc2ccc(F)cc2s1	TRPC4 agonist 111
